The structures appear in SMILES notation.

The first assay addresses GABA-A receptor; anion channel. Put plainly: In vitro inhibition of 3[H]Diazepam binding to Benzodiazepine receptor from rat cerebral cortical membranes; value ranges from 4-12 nM. The assay is classed as cell membranes, Membrane.
For orientation: IC50 means the concentration at which inhibition is half-maximal. A higher IC50 goes with weaker potency in that assay. `S=C=Nc1cc2c3ccccc3nc-2c[nH]1` returned an IC50 of 4 nM. That is a single-digit nanomolar value.

The target in a further assay is GABA-A receptor; anion channel. Put plainly: In vitro inhibition of 3[H]Diazepam binding to Benzodiazepine receptor from rat cerebral cortical membranes. In kind it is cell membranes, Membrane. Summed up: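 Rat cerebral cortex (decapitation) homogenized in 50 mM Tris-HCl pH 7.4, spun 20000g 20 min at 4 °C, washed three times, resuspended in 50 volumes buffer. Incubated with [3H]diazepam (final 2 nM) at 4 °C for 120 min, then filtered on GF/B with ice-cold buffer washes. Nonspecific binding taken with 10 μM flunitrazepam. IC50 from Hill plots, at least six inhibitor concentrations, mean of three or more experiments.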
`Cc1cccc2[nH]c3c4c5ccccc5nc-4c[nH]c3c12` showed an IC50 of 6860 nM.
The compound `COC(=O)c1cc2c3ccccc3n3c(=O)ccc(n1)c23` yielded an IC50 of 100 nM.
For the compound `CCOC(=O)c1cc2c(cn1)[nH]c1ccccc12`, the IC50 was determined as 5 nM.
With `CCOC(=O)c1cc2c3ccccc3c(N=O)c-2c[nH]1`, the IC50 was determined as 5000 nM. Against the preceding compound, the IC50 is about 1000-fold higher.
Turning to `Cc1ccc2c(c1)[nH]c1c3c4ccccc4nc-3c[nH]c12`, the IC50 came to 10 nM.
In turn, `CC(C)Oc1cc2c(cn1)[nH]c1ccccc12` yielded an IC50 of 500 nM. Against the preceding compound, the IC50 is about 50-fold higher.
`CCOC(=O)c1cc2c(cn1)Cc1ccccc1-2` registered an IC50 of 680 nM. This IC50 and that of the compound before are within 1.5-fold of each other.
Take `CCc1nc2c3ccccc3[nH]c2c2c1[nH]c1ccccc12`: the IC50 was 285 nM.
`CC(C)(C)OC(=O)c1cc2c3ccccc3nc-2c[nH]1` registered an IC50 of 10 nM.
In turn, `CC(C)(C)COC(=O)c1cc2c3ccccc3nc-2c[nH]1` had an IC50 of 750 nM.
With `CCOC(=O)c1cc2c(cn1)sc1ccccc12`, the IC50 was 1700 nM.
As to `c1ccc2c(c1)[nH]c1c2ccc2[nH]c3ccccc3c21`, the IC50 was 1970 nM. The IC50 values of the last two compounds are within 1.5-fold of each other.
On to `CCCC(=O)c1cc2c(cn1)[nH]c1ccccc12`, for which the IC50 worked out at 2.8 nM.
`CCc1nc(C(=O)OC)cc2c1[nH]c1ccccc12`: the IC50 was 7540 nM.
As for `COC(=O)c1cc2c3ccccc3n(C(C)=O)c2cn1`, the IC50 amounted to 9 nM.
Turning to `CCOC(=O)c1cc2c(cn1)nc(O)c1ccccc12`, the IC50 was found to be 2400 nM.
`CCCCOc1cc2c(cn1)[nH]c1ccccc12` showed an IC50 of 98 nM.
For the compound `CCCCc1cc2c(cn1)[nH]c1ccccc12`, the IC50 stood at 245 nM.
Consider `Cc1nccc2c1[nH]c1ccccc12` [HARMAN], for which the IC50 was 12400 nM. Compared with the last compound, the IC50 is about 51-fold higher.
In turn, `COC(=O)c1cc2[nH]c3ccccc3c2cn1` gave an IC50 of 653 nM. This IC50 lies about 19-fold lower than the previous one.
In turn, `CCOC(=O)c1cc2c(cn1)oc1ccccc12` came in with an IC50 of 9200 nM.
As for `C[n+]1cc2[nH]c3ccccc3c2c2[nH]c3ccccc3c21`, the concentration for half-maximal inhibition (IC50) was determined as 4660 nM.

Source of the values: ChEMBL document CHEMBL1125077, “Synthetic and computer-assisted analyses of the pharmacophore for the benzodiazepine receptor inverse agonist site” (J Med Chem, 1990).
